Test results as given in ChEMBL document CHEMBL1268915, “Optimization of a series of dipeptides with a P3 threonine residue as non-covalent inhibitors of the chymotrypsin-like activity of the human 20S proteasome” (Bioorg Med Chem Lett, 2010).
Calls of active or inactive are those of the source. No cut-off for these calls is given here.

Columns and labels:
HEK293 = experiment: (§1) Inhibition of TNF-alpha-induced NF-kappaB activation in human HEK293 cells after 3 hrs by luciferase reporter gene assay; assay type: cell-based; set-up: concentration or dose not given beside the values; conditions: dose or concentration not given here
Procedure, shortened: (§2)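 NF-κB-luciferase reporter in HEK293 cells (10,000 per well). Cells were pre-incubated with compound for 1 h, then stimulated with 10 ng/ml TNF-α for 3 h with compound still present. IC50 and percentage inhibition were reported as means of at least three independent experiments.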

[1] = as §1; assay type: cell-based; conditions: HEK293, 3 h; procedure, shortened: as §2
[2] = target: T1, Calpain-1 catalytic subunit (Homo sapiens) (UniProt P07384); experiment: Inhibition of human calpain 1 at 100 uM
T1 sequence (whole entry): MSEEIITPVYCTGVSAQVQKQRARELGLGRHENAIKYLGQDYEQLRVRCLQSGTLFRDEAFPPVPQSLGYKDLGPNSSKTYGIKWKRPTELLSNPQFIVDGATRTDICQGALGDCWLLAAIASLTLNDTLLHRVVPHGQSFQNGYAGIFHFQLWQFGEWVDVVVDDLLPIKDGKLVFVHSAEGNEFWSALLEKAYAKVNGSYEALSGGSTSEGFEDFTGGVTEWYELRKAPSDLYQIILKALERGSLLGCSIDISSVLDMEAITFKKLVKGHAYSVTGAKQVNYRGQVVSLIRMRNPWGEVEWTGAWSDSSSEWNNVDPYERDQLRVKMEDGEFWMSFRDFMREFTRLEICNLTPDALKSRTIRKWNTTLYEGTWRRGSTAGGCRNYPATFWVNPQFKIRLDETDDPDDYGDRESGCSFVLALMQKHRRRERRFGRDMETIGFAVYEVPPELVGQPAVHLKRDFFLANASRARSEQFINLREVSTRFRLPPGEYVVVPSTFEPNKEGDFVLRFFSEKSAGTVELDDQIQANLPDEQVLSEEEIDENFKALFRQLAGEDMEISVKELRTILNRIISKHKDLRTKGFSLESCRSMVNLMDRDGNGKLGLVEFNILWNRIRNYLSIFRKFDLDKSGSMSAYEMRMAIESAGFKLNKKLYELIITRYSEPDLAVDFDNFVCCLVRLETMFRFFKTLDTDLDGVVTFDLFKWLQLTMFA

[3] = Inhibition of chymotrypsin-like activity of human 20s proteasome beta2 subunit in human erythrocyte assessed as hydrolysis of Ac-WLA-AMC fluorogenic substrate
[4] = Cytotoxicity against human Calu6 cells assessed as cellular ATP level after 72 hrs by luminescence-based ATPlite assay; assay type: cell-based, Calu-6; conditions: read-out: LC50
Procedure, shortened: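 Calu6 cells, 2000 per well, incubated with compound for 72 h. Viability read as cellular ATP by luminescence (ATPlite). Values are means of at least three independent experiments.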

Trypsin (Homo sapiens) = Trypsin (Homo sapiens) (UniProt P07477+P07478+P35030); experiment: Inhibition of human trypsin at 100 uM; assay type: protein assay
[5] = target: Cathepsin B (Homo sapiens) (UniProt P07858); experiment: Inhibition of human cathepsin B at 100uM
Homo sapiens [6] = species on record: Homo sapiens; experiment: Inhibition of human elastase at 100 uM
[7] = Binding affinity to chymotrypsin-like activity of 20S proteasome
[8] = target: T2, Coagulation factor XII (Homo sapiens) (UniProt P00748); experiment: Inhibition of human coagulation factor beta 12a at 100 uM
T2 sequence (whole entry): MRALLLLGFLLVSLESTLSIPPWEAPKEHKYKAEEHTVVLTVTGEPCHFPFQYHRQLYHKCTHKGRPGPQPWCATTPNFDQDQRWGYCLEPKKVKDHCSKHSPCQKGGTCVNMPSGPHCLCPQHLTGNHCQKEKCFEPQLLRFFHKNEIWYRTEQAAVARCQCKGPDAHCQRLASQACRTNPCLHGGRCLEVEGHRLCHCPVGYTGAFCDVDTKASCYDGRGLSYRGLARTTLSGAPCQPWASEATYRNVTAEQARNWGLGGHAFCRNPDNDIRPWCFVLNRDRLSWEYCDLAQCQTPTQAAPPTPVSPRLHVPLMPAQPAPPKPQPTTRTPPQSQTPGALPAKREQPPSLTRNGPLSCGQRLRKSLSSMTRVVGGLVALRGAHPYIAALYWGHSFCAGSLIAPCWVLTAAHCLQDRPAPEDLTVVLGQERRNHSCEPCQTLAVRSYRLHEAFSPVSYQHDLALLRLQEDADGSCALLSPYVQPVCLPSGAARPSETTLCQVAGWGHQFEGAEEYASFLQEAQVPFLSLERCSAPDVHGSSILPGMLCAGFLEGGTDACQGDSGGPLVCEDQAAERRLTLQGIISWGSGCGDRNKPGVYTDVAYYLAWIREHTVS

[9] = Inhibition of chymotrypsin-like activity of human 20s proteasome beta-1 subunit in human erythrocyte assessed as hydrolysis of Ac-WLA-AMC fluorogenic substrate
[10] = target: Prothrombin (Homo sapiens) (UniProt P00734); experiment: Inhibition of human thrombin at 100 uM
[11] = target: Procathepsin L (Homo sapiens) (UniProt P07711); experiment: Inhibition of human cathepsin L at 100uM
[12] = target: Plasminogen (Homo sapiens) (UniProt P00747); experiment: Inhibition of human plasmin at 100 uM
[13] = target: Tissue-type plasminogen activator (Homo sapiens) (UniProt P00750); experiment: Inhibition of tissue plasminogen activator at 100 uM
Homo sapiens [14] = species on record: Homo sapiens; experiment: Inhibition of human chymotrypsin at 100 uM
[15] = Inhibition of chymotrypsin-like activity of human 20s proteasome beta5 subunit in human erythrocyte assessed as hydrolysis of Ac-WLA-AMC fluorogenic substrate

Chain of Procathepsin L (Homo sapiens) (P07711 114-333 limits assumed): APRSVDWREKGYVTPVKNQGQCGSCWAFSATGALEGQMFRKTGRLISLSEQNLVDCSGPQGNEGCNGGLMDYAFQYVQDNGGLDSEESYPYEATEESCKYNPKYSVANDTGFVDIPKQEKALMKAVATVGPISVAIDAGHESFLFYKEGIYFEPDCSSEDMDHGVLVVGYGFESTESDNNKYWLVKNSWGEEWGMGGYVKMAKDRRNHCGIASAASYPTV
Chain of Tissue-type plasminogen activator (Homo sapiens) (P00750 36-562 limits assumed): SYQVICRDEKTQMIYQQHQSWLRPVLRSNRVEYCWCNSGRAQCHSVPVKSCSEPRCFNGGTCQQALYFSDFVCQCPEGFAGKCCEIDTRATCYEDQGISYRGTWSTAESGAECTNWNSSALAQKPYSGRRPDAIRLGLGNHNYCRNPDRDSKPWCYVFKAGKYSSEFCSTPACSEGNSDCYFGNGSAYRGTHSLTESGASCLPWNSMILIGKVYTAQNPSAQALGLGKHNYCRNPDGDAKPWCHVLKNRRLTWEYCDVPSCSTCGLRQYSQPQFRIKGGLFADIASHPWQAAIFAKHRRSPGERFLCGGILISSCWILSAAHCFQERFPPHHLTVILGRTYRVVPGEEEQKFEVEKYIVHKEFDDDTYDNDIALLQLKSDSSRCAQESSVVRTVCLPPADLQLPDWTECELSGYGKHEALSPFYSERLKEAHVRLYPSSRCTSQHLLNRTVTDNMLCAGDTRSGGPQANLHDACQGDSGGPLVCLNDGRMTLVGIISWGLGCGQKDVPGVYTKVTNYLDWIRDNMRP
Chain of Plasminogen (Homo sapiens) (P00747 97-580 limits assumed): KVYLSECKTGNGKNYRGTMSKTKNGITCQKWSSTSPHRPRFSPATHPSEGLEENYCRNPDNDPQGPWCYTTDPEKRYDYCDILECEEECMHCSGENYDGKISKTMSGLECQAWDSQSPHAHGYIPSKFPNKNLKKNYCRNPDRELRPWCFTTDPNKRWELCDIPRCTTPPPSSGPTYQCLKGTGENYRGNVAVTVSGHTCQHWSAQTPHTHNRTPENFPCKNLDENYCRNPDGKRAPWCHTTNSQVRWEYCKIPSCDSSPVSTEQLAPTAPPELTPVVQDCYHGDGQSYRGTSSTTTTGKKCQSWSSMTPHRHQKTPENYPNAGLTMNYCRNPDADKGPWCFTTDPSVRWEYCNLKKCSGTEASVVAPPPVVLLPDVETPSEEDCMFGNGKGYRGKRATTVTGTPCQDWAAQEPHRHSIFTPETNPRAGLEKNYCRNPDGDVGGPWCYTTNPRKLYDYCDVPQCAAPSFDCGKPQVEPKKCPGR
Chain of Plasminogen (Homo sapiens) (P00747 581-810 limits assumed): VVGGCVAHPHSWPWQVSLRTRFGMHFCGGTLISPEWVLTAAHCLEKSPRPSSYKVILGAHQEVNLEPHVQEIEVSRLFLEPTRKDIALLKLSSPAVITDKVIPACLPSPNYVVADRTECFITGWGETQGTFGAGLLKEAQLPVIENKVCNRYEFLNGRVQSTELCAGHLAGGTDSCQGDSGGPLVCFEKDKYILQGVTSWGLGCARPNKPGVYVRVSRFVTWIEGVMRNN

CC(C)C[C@H](NC(=O)[C@H](Cc1ccccc1)NC(=O)c1cnccn1)B(O)O [BORTEZOMIB]
inhibition (HEK293): 100%
IC50 [1]: 0.01 µM
inhibition [2]: Active
IC50 [3]: > 20 µM
CC50 at 72 h [4]: 0.0061 µM
inhibition (Trypsin (Homo sapiens)): Active
inhibition [5]: Active
inhibition (Homo sapiens [6]): Active
Ki [7]: 0.00055 µM
inhibition [8]: Active
IC50 [9]: > 20 µM
inhibition [10]: Active
inhibition [11]: Active
inhibition [12]: Active
inhibition [13]: Active
inhibition (Homo sapiens [14]): Active

CCNC(=O)[C@H](CCc1ccccc1)NC(=O)[C@@H](NC(=O)c1ccc(OCc2ccccc2)cc1)[C@@H](C)O
inhibition (HEK293): 98%
IC50 [1]: 2.6 µM
inhibition [2]: Active
IC50 [15]: 0.44 µM
IC50 [3]: > 20 µM
CC50 at 72 h [4]: 5.1 µM
inhibition (Trypsin (Homo sapiens)): Active
inhibition [5]: Active
inhibition (Homo sapiens [6]): Active
inhibition [8]: Active
IC50 [9]: > 20 µM
inhibition [10]: Active
inhibition [11]: Active
inhibition [12]: Active
inhibition [13]: Active
inhibition (Homo sapiens [14]): Active
